High-throughput results as filed in PubChem BioAssay.
Compounds with a hit are over-represented: about 3.5% of the library has one in this group of screens.
MrgX1 ag = activates human MrgX1 receptor signaling | hit rate 0.44% among 310,000 | B-score at 10 µM | MrgX1-HEK293 cells, Fluo-4 calcium fluorescence, agonist mode; active compounds read high | Q96LB2;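 active = calcium response B-score plate-corrected fluorescence ratio at least 3 library SD, with starting fluorescence B-score inside 5 SD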
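times = overnight plating, then 30 min 37 °C plus 30 min room-temperature dye loading | assay system = stable human MrgX1 HEK293 cell line | input = fifteen thousand cells per well | signal = kinetic calcium dye fluorescence, Fluo-4 NW | dosing = compound delivered in addition one of three | read-out = B-scored fluorescence response ratio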
RGS4 pot = potentiators or activators of RGS4. AID 463111. HEK293 M3R/inducible RGS4, carbachol calcium flux Fluo4; active compounds read low. B-score at 10 µM. hit rate 0.92% among 310,000;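 active = B-score of the integrated calcium signal more than 4 SD below the library mean, with starting fluorescence not abnormally high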;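 also: negative B-score means reduced calcium response which marks RGS4 activation or potentiation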
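test system = M3R-expressing HEK293 line, RGS4 induced by doxycycline | probe or stimulus = carbachol at ECmax as muscarinic agonist stimulus | timing = dye loading 30 min 37 °C, buffer rest 30 min RT | signal = calcium dye Fluo4 fluorescence | evaluation = B score from integrated fluorescence ratio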
MrgX1 antagonist = antagonists of human MrgX1 receptor; AID 588676; MRGX1-HEK293 calcium flux, Fluo-4, BAM8-22 antagonism; active compounds read low; Q96LB2; B-score at 10 µM; hit rate 1.3% among 310,000;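 active = calcium-response B-score plate-corrected more than 3 library SD below zero, starting fluorescence within 5 deviations, no agonist response on first addition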;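 also: peak minus trough fluorescence over baseline after final BAM8-22 challenge near maximal dose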
MrgX1 allo act = allosterically activates human MrgX1 receptor signaling. hit rate 0.63% among 310,000. MrgX1-HEK293, Fluo-4 calcium flux, FDSS; active compounds read high. B-score at 10 µM. Q96LB2;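 active = plate-corrected calcium response at least 3 library SD above typical, normal starting fluorescence, not activating the receptor alone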;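 also: compound read alongside a low EC10 to EC30 dose of BAM8-22 agonist; peak minus trough fluorescence over baseline measured at the second addition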
RGS4 inh = inhibitors of human RGS4; P49798; HEK293 M3R/RGS4 inducible, Fluo-4 calcium flux; active compounds read high; triggered by carbachol at its EC20; B-score at 10 µM; hit rate 0.45% among 310,000; AID 463165;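 active = B-score, a plate-corrected calcium signal, over three deviations above library mean, with baseline fluorescence within five deviations of library mean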;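 also: RGS4 expression induced by doxycycline in cells with stable M3 receptor; B-score is computed from the integrated fluorescence ratio over baseline after carbachol; higher B-score means a larger calcium signal and so more RGS4 inhibition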
Target sequence (P49798 whole entry, looked up): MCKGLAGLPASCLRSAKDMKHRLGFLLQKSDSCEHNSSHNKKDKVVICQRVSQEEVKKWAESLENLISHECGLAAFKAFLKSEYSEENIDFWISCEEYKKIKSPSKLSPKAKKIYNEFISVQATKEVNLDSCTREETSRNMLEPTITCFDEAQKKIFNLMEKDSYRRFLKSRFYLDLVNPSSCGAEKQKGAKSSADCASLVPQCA
Of the large screens only hits and unclear results are named; the others gave an inactive call.

O=C1C(=O)c2cccc3cccc1c23	MrgX1 ag 27
COc1ccc(NC2=NC(C)(C)CS2)cc1	none
Nc1ccccc1C(=O)OC1CSC1	none
OC(Cn1c2ccccc2c2ccccc21)C[n+]1cccc2ccccc21 (stereo not drawn)	RGS4 pot -7.9
ClCCNc1nc2ccc(Cl)cc2[nH]1	none
CN1CCN(c2ccc(N)cc2Cl)CC1	MrgX1 antagonist -5.3
O=C(COc1ccccc1)N1CCN(CC2CC=CCC2)CC1 (stereo not drawn)	none
NS(=O)(=O)OC(CCc1ccccc1)C(Cl)(Cl)Cl (stereo not drawn)	none
O=C1NC(=O)C(=Cc2ccc(OCCOc3ccc([N+](=O)[O-])cc3)cc2)C(=O)N1	MrgX1 antagonist -4.8
Cc1cc(Oc2ccc(C(F)(F)F)cc2[N+](=O)[O-])c2c3c(c(=O)oc2c1)CCCC3	RGS4 pot -7.4
CCCC[N+]12CCC(CC1)C(=C(c1ccccc1)c1ccccc1)C2	RGS4 pot -8.6
COP(=O)(OC)C(NC(=O)C(C)(C)C)=C(Cl)Cl	MrgX1 antagonist -5.8
CN1CCCN(C(=O)COc2ccc(F)cc2Cl)CC1	none
COc1ccc(-n2c(O)c(C=NCCN(C)C)c(=O)[nH]c2=O)cc1	none
CC1CCC(C(C)C)C(OC(=O)Cn2c(COc3ccccc3)[n+](C)c3ccccc32)C1 (stereo not drawn)	RGS4 pot -8, MrgX1 antagonist -14
CC(C)=CCc1c(O)cc2c(c1O)C(=O)CC(c1ccc(O)cc1)O2 (stereo not drawn)	RGS4 pot -7.2
O=c1[nH]c(=O)n(C2CCCCC2)c(O)c1/C=C/C=Nc1ccccc1	MrgX1 antagonist -5
CN(C)CC1CSCCC1(O)c1cccc(Cl)c1 (stereo not drawn)	none
COc1ccc(-[n+]2c(-c3ccccc3)cc(-c3ccccc3)cc2-c2ccccc2)cc1	MrgX1 antagonist -4.9
O=C1C(=O)c2ccccc2-c2ccccc21	none
O=C(CN1CCOCC1)c1ccc2cc[nH]c2c1	none
C=C1C(=O)O[C@H]2[C@H]1[C@H](OC(=O)CC(=O)O[C@@H]1C[C@@H](C)[C@@H]3C=CC(=O)[C@@]3(C)[C@H]3OC(=O)C(=C)[C@H]13)C[C@@H](C)[C@H]1C=CC(=O)[C@]12C	none
O=C(O)[C@H]1C[C@@H]1[C@H](NP(=O)(c1ccccc1)c1ccccc1)c1ccccc1	none
COc1ccccc1-n1c(O)c(/C=C2\C=Nc3ccccc32)c(=O)[nH]c1=O	none
Cc1sc2c(c1C)C(c1ccc(C(C)(C)C)cc1)=NCC(=O)N2CC(=O)Nc1nccs1	none
O=[N+]([O-])c1cc(F)c(N2CCCCCC2)cc1N1CCNCC1	MrgX1 antagonist -5.2
CC(C)N(CC(O)c1cccc([N+](=O)[O-])c1)C(C)C (stereo not drawn)	MrgX1 antagonist -6.2
O=P(Nc1cccc(F)c1)(Oc1ccccc1F)Oc1ccccc1F	RGS4 pot -8.2
O=C1NC(=O)N(Cc2ccccc2Cl)C(=O)/C1=C/c1cccs1	none
C/C=C1/C[C@@H](C)[C@](O)(CO)C(=O)OCC2=CCN3CC[C@@H](OC1=O)[C@@H]23	none (no result: RGS4 pot, RGS4 inh)
C/C=C1/CC(C)C(C)(O)C(=O)OCC2CCN3CCC(OC1=O)C23 (stereo not drawn)	RGS4 pot -8.2
COC(=O)C(Cc1ccc(N(CCCl)CCCl)cc1)N=Cc1ccccc1O (stereo not drawn)	RGS4 pot -7.1
COc1cc(CNCCc2ccc3c(c2)OCO3)cc(OC)c1OC	none
O=P(Nc1ccccc1)(Oc1ccccc1)Oc1ccccc1	none
O=C(C[N+]12CCC(CC1)C(C(O)(c1ccccc1)c1ccccc1)C2)c1ccc(Br)cc1 (stereo not drawn)	RGS4 pot -10
CN(C)CC1CSCCC1(O)c1ccccc1 (stereo not drawn)	none
CC(C)(C)c1cc([N+](=O)[O-])cc(C(C)(C)C)c1O	none
C=C1C(=O)O[C@H]2C[C@@H](C)[C@@H]3C=CC(=O)[C@@]3(C)C[C@H]12	RGS4 inh 6.3
O=C1NC(=O)C(=Cc2ccc(-c3ccc(S(=O)(=O)N4CCOCC4)cc3)o2)C(=O)N1	none
CC[N+](CC)(CC)CCCOC(=O)C(O)(c1ccccc1)C1CCCCC1 (stereo not drawn)	RGS4 pot -8.2
